By MIC is commonly meant the lowest concentration that inhibits growth of the organism.

In ChEMBL document CHEMBL1123819, “Synthesis and antifungal activity of a series of novel 1,2-disubstituted propenones” (1987) one finds MIC data, which are given here for one compound.

Common to all, as to assay type: functional
The test system of experiment [1] is Candida albicans. The experiment in a line: Antifungal activity against Candida albicans was determined in vitro. The gist of the method:
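MIC by broth microdilution in microtiter plates. Final inoculum 1 × 10^5 yeast cells per mL of Sabouraud's glucose broth. Fungistatic activity was assessed.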

Experiment [2] concerns Trichophyton benhamiae. Briefly: Antifungal activity against Trichophyton asteroides was determined in vitro. The gist of the method:
(§1)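 Broth microdilution in Sabouraud's glucose broth; MIC read as the fungistatic end point. Final inocula were 1 × 10^5 cells/mL for the yeast and 1 × 10^5 conidia/mL for the mould and the dermatophyte.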

Experiment [3] relates to Aspergillus fumigatus. The experiment in a line: Antifungal activity against Aspergillus fumigatus was determined in vitro. The method, boiled down:
as §1

Converted amounts (≈) assume the structure as drawn.

With `C=C(c1ccccc1OCc1cccc(Cl)c1)n1ccnc1` [CROCONAZOLE], the MIC in experiment [1] is 3.1 µg/mL (≈ 9.97 µM); in experiment [2], 0.1 µg/mL (≈ 0.322 µM); in experiment [3] it was 3.1 µg/mL (≈ 9.97 µM).
